Columns and labels:
OATP1B3 = conditions: cited from earlier work
[1] = Treatment-emergent adverse events, SAD period; type: in vivo, human
Summary of the method: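 Double-blind, placebo-controlled study in healthy men and nonchildbearing women aged 18–55 y. The SAD period gave one fasted oral dose; the MAD period gave fed dosing q.d. for 10 days, plus a separate b.i.d. cohort. TEAEs, serious AEs and discontinuation AEs were monitored ≥28 days after the last dose. Vital signs, physical exam, 12-lead ECG, hematology, clinical chemistry and urinalysis were also recorded. Data summarized descriptively.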

Cn1cc(-c2cn3nccc3c(-c3cnn([C@]4(CC#N)C[C@@H](C#N)C4)c3)n2)cn1 [PF‐06826647]
inhibition of transporter protein OATP1B3 (OATP1B3): minimal inhibition | AEs ([1]; SAD 3 mg (n = 6)): 0 n | AEs leading to study drug dose reduction or interruption ([1]; SAD 3 mg (n = 6)): 0 n | Participants with AEs ([1]; SAD 3 mg (n = 6)): 0 n (%) | Participants with TEAEs: Alanine aminotransferase increased ([1]; SAD 3 mg (n = 6)): 0 n (%) | Participants with TEAEs: Aspartate aminotransferase increased ([1]; SAD 3 mg (n = 6)): 0 n (%) | Participants with TEAEs: Edema ([1]; SAD 3 mg (n = 6)): 0 n (%) | Participants with TEAEs: Face edema ([1]; SAD 3 mg (n = 6)): 0 n (%) | Participants with TEAEs: Gastrointestinal disorders (SOC) ([1]; SAD 3 mg (n = 6)): 0 n (%) | Participants with TEAEs: General disorders and administration site conditions (SOC) ([1]; SAD 3 mg (n = 6)): 0 n (%) | Participants with TEAEs: Headache ([1]; SAD 3 mg (n = 6)): 0 n (%) | Participants with TEAEs: Injury, poisoning, and procedural complications (SOC) ([1]; SAD 3 mg (n = 6)): 0 n (%) | Participants with TEAEs: Investigations (SOC) ([1]; SAD 3 mg (n = 6)): 0 n (%) | Participants with TEAEs: Nausea ([1]; SAD 3 mg (n = 6)): 0 n (%) | Participants with TEAEs: Nervous system disorders (SOC) ([1]; SAD 3 mg (n = 6)): 0 n (%) | Participants with TEAEs: Periorbital hematoma ([1]; SAD 3 mg (n = 6)): 0 n (%) | Participants with TEAEs: Periorbital hemorrhage ([1]; SAD 3 mg (n = 6)): 0 n (%) | Participants with TEAEs: Peripheral swelling ([1]; SAD 3 mg (n = 6)): 0 n (%) | Participants with TEAEs: Pruritus ([1]; SAD 3 mg (n = 6)): 0 n (%) | Participants with TEAEs: Rash ([1]; SAD 3 mg (n = 6)): 0 n (%) | Participants with TEAEs: Skin and subcutaneous tissue disorders (SOC) ([1]; SAD 3 mg (n = 6)): 0 n (%) | Participants with TEAEs: Urticaria ([1]; SAD 3 mg (n = 6)): 0 n (%) | SAEs ([1]; SAD 3 mg (n = 6)): 0 n | Severe AEs ([1]; SAD 3 mg (n = 6)): 0 n | AEs ([1]; SAD 10 mg (n = 6)): 0 n | AEs leading to study drug dose reduction or interruption ([1]; SAD 10 mg (n = 6)): 0 n | Participants with AEs ([1]; SAD 10 mg (n = 6)): 0 n (%) | Participants with TEAEs: Alanine aminotransferase increased ([1]; SAD 10 mg (n = 6)): 0 n (%) | Participants with TEAEs: Aspartate aminotransferase increased ([1]; SAD 10 mg (n = 6)): 0 n (%) | Participants with TEAEs: Edema ([1]; SAD 10 mg (n = 6)): 0 n (%) | Participants with TEAEs: Face edema ([1]; SAD 10 mg (n = 6)): 0 n (%) | Participants with TEAEs: Gastrointestinal disorders (SOC) ([1]; SAD 10 mg (n = 6)): 0 n (%) | Participants with TEAEs: General disorders and administration site conditions (SOC) ([1]; SAD 10 mg (n = 6)): 0 n (%) | Participants with TEAEs: Headache ([1]; SAD 10 mg (n = 6)): 0 n (%) | Participants with TEAEs: Injury, poisoning, and procedural complications (SOC) ([1]; SAD 10 mg (n = 6)): 0 n (%) | Participants with TEAEs: Investigations (SOC) ([1]; SAD 10 mg (n = 6)): 0 n (%) | Participants with TEAEs: Nausea ([1]; SAD 10 mg (n = 6)): 0 n (%) | Participants with TEAEs: Nervous system disorders (SOC) ([1]; SAD 10 mg (n = 6)): 0 n (%) | Participants with TEAEs: Periorbital hematoma ([1]; SAD 10 mg (n = 6)): 0 n (%) | Participants with TEAEs: Periorbital hemorrhage ([1]; SAD 10 mg (n = 6)): 0 n (%) | Participants with TEAEs: Peripheral swelling ([1]; SAD 10 mg (n = 6)): 0 n (%) | Participants with TEAEs: Pruritus ([1]; SAD 10 mg (n = 6)): 0 n (%) | Participants with TEAEs: Rash ([1]; SAD 10 mg (n = 6)): 0 n (%) | Participants with TEAEs: Skin and subcutaneous tissue disorders (SOC) ([1]; SAD 10 mg (n = 6)): 0 n (%) | Participants with TEAEs: Urticaria ([1]; SAD 10 mg (n = 6)): 0 n (%) | SAEs ([1]; SAD 10 mg (n = 6)): 0 n | Severe AEs ([1]; SAD 10 mg (n = 6)): 0 n | AEs ([1]; SAD 30 mg (n = 8)): 0 n | AEs leading to study drug dose reduction or interruption ([1]; SAD 30 mg (n = 8)): 0 n | Participants with AEs ([1]; SAD 30 mg (n = 8)): 0 n (%) | Participants with TEAEs: Alanine aminotransferase increased ([1]; SAD 30 mg (n = 8)): 0 n (%) | Participants with TEAEs: Aspartate aminotransferase increased ([1]; SAD 30 mg (n = 8)): 0 n (%) | Participants with TEAEs: Edema ([1]; SAD 30 mg (n = 8)): 0 n (%) | Participants with TEAEs: Face edema ([1]; SAD 30 mg (n = 8)): 0 n (%) | Participants with TEAEs: Gastrointestinal disorders (SOC) ([1]; SAD 30 mg (n = 8)): 0 n (%) | Participants with TEAEs: General disorders and administration site conditions (SOC) ([1]; SAD 30 mg (n = 8)): 0 n (%) | Participants with TEAEs: Headache ([1]; SAD 30 mg (n = 8)): 0 n (%) | Participants with TEAEs: Injury, poisoning, and procedural complications (SOC) ([1]; SAD 30 mg (n = 8)): 0 n (%) | Participants with TEAEs: Investigations (SOC) ([1]; SAD 30 mg (n = 8)): 0 n (%) | Participants with TEAEs: Nausea ([1]; SAD 30 mg (n = 8)): 0 n (%) | Participants with TEAEs: Nervous system disorders (SOC) ([1]; SAD 30 mg (n = 8)): 0 n (%) | Participants with TEAEs: Periorbital hematoma ([1]; SAD 30 mg (n = 8)): 0 n (%) | Participants with TEAEs: Periorbital hemorrhage ([1]; SAD 30 mg (n = 8)): 0 n (%) | Participants with TEAEs: Peripheral swelling ([1]; SAD 30 mg (n = 8)): 0 n (%) | Participants with TEAEs: Pruritus ([1]; SAD 30 mg (n = 8)): 0 n (%) | Participants with TEAEs: Rash ([1]; SAD 30 mg (n = 8)): 0 n (%) | Participants with TEAEs: Skin and subcutaneous tissue disorders (SOC) ([1]; SAD 30 mg (n = 8)): 0 n (%) | Participants with TEAEs: Urticaria ([1]; SAD 30 mg (n = 8)): 0 n (%) | SAEs ([1]; SAD 30 mg (n = 8)): 0 n

Source: article PMC7993274 (Clinical and Translational Science, 2020)
